Test [1] is described as follows: Antiproliferative activity against mouse 26-L5 cells after 72 hrs by MTT assay. It counts as functional, cell-based. In a few lines: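 Murine colon 26-L5 carcinoma cells kept in RPMI with 10% fetal calf serum. 2500 cells per well were left to attach for 24 h at 37 °C under 5% CO2, then exposed for 72 h to varying concentrations in medium, from a DMSO stock (<0.1% DMSO). MTT was added for 2 h and formazan read at 550 nm. EC50 was taken from the mean of four wells.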

The nature of test [2]: Antiproliferative activity against mouse B16-BL6 cells after 72 hrs by MTT assay. It counts as functional, cell-based. Particulars: B16-BL6, 72 h. In a few lines: (§1)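 Cells kept in Eagle's MEM with 10% fetal calf serum. 2500 cells per well were left to attach for 24 h at 37 °C under 5% CO2, then given varying concentrations for 72 h. Samples were dissolved in DMSO and diluted in medium (DMSO <0.1%). After 2 h with MTT, formazan was read at 550 nm. EC50 was taken from the mean of four wells.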
On the technique in general: Formazan colour is commonly taken as a measure of viable cells.

In a further test the test system is HeLa. Nature of the test: Antiproliferative activity against human HeLa cells after 72 hrs by MTT assay. It counts as functional, cell-based. In a few lines: as §1
In the next test the test system is A549. Nature of the test: Antiproliferative activity against human A549 cells after 72 hrs by MTT assay. The note with it: A549, 72 h. It counts as functional, cell-based. A digest of the protocol: as §1
A further test concerns HT-1080. The test is described as follows: Antiproliferative activity against human HT1080 cells after 72 hrs by MTT assay. It counts as functional, cell-based. Particulars: HT-1080, 72 h. In a few lines: as §1
Test [3] can be described thus: DPPH radical scavenging activity after 30 mins. It counts as functional. In a few lines: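 Samples in EtOH were vortexed with an equal volume of DPPH solution ([…] before mixing). Absorbance was read at 520 nm after 30 min.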

Counter-ions that a name gives are not always drawn. Activity calls are given as the source filed them. No cut-off for these calls is given here. Where only a bound is given, the exact number is not on record here.

As usually defined, the EC50 is the concentration needed to bring the measured effect to its halfway point. Turning to `COc1cc(/C=C/C(=O)OCc2ccccc2)ccc1O` [BENZYL FERULATE], the EC50 in test [1] stood at 46.4 µM; in test [2], 63.7 µM; with HeLa, 51.1 µM; in the test on A549 it was 92.8 µM; in the test with HT-1080, 46.7 µM.
Take `COc1cccc2c1C(=O)c1c(O)c3c(c(O)c1C2=O)C[C@@](O)(C(=O)CO)C[C@@H]3O[C@H]1C[C@H](N)[C@H](O)[C@H](C)O1` [DOXORUBICIN HYDROCHLORIDE]: the EC50 came out at 0.02 µM in test [1]; 0.11 µM in test [2]; 0.02 µM with HeLa; 0.04 µM with A549; 0.02 µM with HT-1080.
For the compound `COc1ccc(/C=C/C(=O)O)cc1O` [ISOFERULIC ACID], the EC50 (in test [1]; in test [2]; in the test on HeLa; in the test with A549; in the test with HT-1080) was greater than 515 µM each time.
Consider `O=c1cc(-c2ccc(O)cc2)oc2cc(O)cc(O)c12` [APIGENIN], for which the EC50 was found to be 25 µM in test [1]; 31.6 µM in test [2]; 92.7 µM in the test on HeLa; 101 µM with A549; 36.6 µM in the test on HT-1080.
Taken in the same sequence, the figures for `CC[C@H](C)C(=O)O[C@H]1C(=O)c2c(O)cc(O)cc2O[C@@H]1c1ccccc1` were 78.9 µM, 185 µM, 116 µM, 160 µM and 143 µM.
On to `COc1cc(O)c2c(c1)O[C@H](c1ccccc1)CC2=O` [PINOSTROBIN], for which the EC50 is 128 µM in test [1]; 111 µM in test [2]; 202 µM in the test on HeLa; greater than 370 µM in the test with A549; 156 µM in the test on HT-1080.
Regarding `O=C(/C=C/c1ccc(O)c(O)c1)OCCc1ccccc1` [CAFFEIC ACID PHENETHYL ESTER], the result in test [3] was Active. Besides, the EC50 came to 0.3 µM in test [1]; 6.79 µM in test [2]; 2.36 µM in the test with HeLa; 27.9 µM in the test with A549; 9.5 µM in the test with HT-1080.
Consider `COc1cc(O)c2c(=O)cc(-c3ccccc3)oc2c1` [TECHTOCHRYSIN], for which the concentration for a half-maximal effect (EC50) is 273 µM in test [1]; 226 µM in test [2]; greater than 370 µM in the test with HeLa; greater than 370 µM in the test on A549; 358 µM in the test on HT-1080.
As for `O=C1C[C@@H](c2ccccc2)Oc2cc(O)cc(O)c21` [PINOCEMBRIN], the EC50 in test [1] is 75.6 µM; in test [2], 68 µM; in the test with HeLa it was 108 µM; in the test on A549, 229 µM; in the test with HT-1080, 92.4 µM.
Take `O=c1cc(-c2ccccc2)oc2cc(O)cc(O)c12` [CHRYSIN]: the EC50 in test [1] was 109 µM; in test [2] it was 74.4 µM; in the test on HeLa, 111 µM; in the test on A549, 233 µM; with HT-1080, 94.9 µM.
Taken in the same sequence, the figures for `O=c1cc(-c2ccccc2)oc2cc(O)c(C/C=C/c3ccccc3)c(O)c12` were greater than 270 µM, greater than 270 µM, greater than 270 µM, greater than 270 µM and greater than 270 µM.
For `COc1ccc(/C=C/C(=O)O)cc1OC` [O,O'-DIMETHYLCAFFEIC ACID], in that order: greater than 480 µM, greater than 480 µM, greater than 480 µM, greater than 480 µM and greater than 480 µM.
For the compound `O=c1c(O)c(-c2ccccc2)oc2cc(O)cc(O)c12` [GALANGIN], the EC50 in test [1] came to 19.2 µM; in test [2], 26.8 µM; with HeLa it was 79 µM; with A549, 93.6 µM; in the test with HT-1080 it was 35.7 µM.
`O=C(/C=C/c1ccc(O)c(O)c1)OCc1ccccc1` [BENZYL CAFFEATE]: in test [3], the outcome was Active. In addition, the EC50 in test [1] was determined as 1.01 µM; in test [2], 9.78 µM; in the test with HeLa it was 2.33 µM; with A549, 35 µM; in the test on HT-1080, 9.74 µM.
Consider `COc1cc(O)c2c(=O)c(O)c(-c3ccccc3)oc2c1` [IZALPININ], for which the concentration giving a half-maximal response (EC50) in test [1] was 30.3 µM; in test [2], greater than 350 µM; with HeLa it was 106 µM; in the test on A549 it was greater than 350 µM; in the test on HT-1080 it was greater than 350 µM.
For the compound `O=c1[nH]cc(F)c(=O)[nH]1` [FLUOROURACIL], the half-maximal effective concentration (EC50) in test [1] worked out at 0.31 µM; in test [2], 1.23 µM; with HeLa it was 0.23 µM; in the test with A549, 3.61 µM; with HT-1080, 1.38 µM.
